Values after ≈ are worked out from the molar mass of the structure shown.
Columns and labels:
[1] = tested on: Rattus norvegicus; assay: Toxicity in female rat assessed as effect on WBC count at 100 mg/kg/day, po bid administered for 4 weeks (reference value: 3.66 x 10^9/L); type: organism-based; design: route oral; settings: in vivo, 672 h
[2] = tested on: Rattus norvegicus; assay: Toxicity in female rat assessed as effect on hemoglobin level at 20 mg/kg/day, po bid administered for 4 weeks (reference value: 141.8 g/L); type: organism-based; design: route oral; settings: in vivo, 672 h
[3] = tested on: Staphylococcus aureus; assay: Antibacterial activity against methicillin-sensitive Staphylococcus aureus ATCC 29213 in po dosed mouse thigh infection model; type: functional, organism-based; settings: Thigh muscle
How it was run: (§1)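 Mouse thigh infection with S. aureus ATCC29213 (MSSA), 10 animals per dosing group. Oral doses were 5, 10, 20, 40 and 80 mg/kg. The read-out was log CFU per thigh after treatment, and the reduction (ΔLogCFU/thigh) was reported.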

[4] = Cmax in fasted human at 600 mg, po administered as single dose; type: ADME, organism-based; design: dose 600 mg, route oral; settings: in vivo
How it was run: (§2)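 Healthy volunteers (12; six of each sex) in a three-period Latin-square crossover. Each received single oral doses of 300, 600 and 900 mg under fasting conditions, with a 1-week washout between doses. Parameters from a noncompartmental model.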

[5] = Half life in male rat at 15 mg/kg, po; type: ADME, organism-based; design: dose 15 mg/kg, route oral; settings: in vivo
[6] = Tmax in human at 600 mg, po administered as single dose with meal measured on day 15; type: ADME, organism-based; settings: in vivo
How it was run: (§3)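 Randomized, double-blind, placebo-controlled multiple-dose study in 32 healthy subjects, half male and half female. Dosing was 600 or 800 mg orally with a meal, 28 doses over 15 days. A single dose was given on days 1 and 15 for full PK, with Q12h (BID) dosing on days 2−14.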

[7] = tested on: Streptococcus agalactiae; assay: Antibacterial activity against Streptococcus agalactiae; type: functional
[8] = tested on: Homo sapiens; assay: Toxicity in human assessed as change in neutrophil count at 600 to 800 mg, po administered as single dose with meal on day 1 and day 15 followed by bid with meal on day 2 to day 14 measured during compound treatment; type: organism-based; settings: in vivo
[9] = Tmax in human at 900 mg, po administered as single dose at 30 mins post fat meal; type: ADME, organism-based; settings: in vivo
How it was run: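 Crossover study in 12 healthy subjects (six per gender). A single oral 900 mg dose was given either fasting or 30 min after a fat-containing meal. Tmax was taken from plasma PK.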

[10] = tested on: Rattus norvegicus; assay: Toxicity in female rat assessed as effect on mean corpuscular volume at 200 to 300 mg/kg/day, po bid administered for 4 weeks (reference value: 53.72 fL); type: organism-based; design: route oral; settings: in vivo, 672 h
[11] = tested on: Rattus norvegicus; assay: Toxicity in female rat assessed as effect on hematocrit level at 100 mg/kg/day, po bid administered for 4 weeks (reference value: 39.08%); type: organism-based; design: route oral; settings: in vivo, 672 h
[12] = molecular target: MAO-A (Homo sapiens, UniProt P21397); assay: Ratio of compound IC50 to linezolid IC50 for human recombinant MAO-A by luciferin-based luminescence assay; type: ADME; settings: read-out: Ratio IC50
[13] = tested on: Rattus norvegicus; assay: Toxicity in female rat assessed as effect on lymphocyte count at 100 mg/kg/day, po bid administered for 4 weeks (reference value: 74.8%); type: organism-based; design: route oral; settings: in vivo, 672 h
[14] = tested on: Rattus norvegicus; assay: Toxicity in female rat assessed as change in bone marrow at 200 to 300 mg/kg/day, po bid administered for 4 weeks; type: organism-based; design: route oral; settings: in vivo, 672 h
How it was run: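 Rats given the drug orally twice daily for 4 weeks, 10 rats per gender per group. Doses were 20, 100 and 200/300 mg/kg/day, with the top dose raised from 200 to 300 on day 15. Linezolid comparator at 100 and 200 mg/kg/day. Followed by a 4-week recovery. Mortality, body weight, hematology and bone marrow examined. TK blood sampled on days 1, 14 and 28.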

[15] = Cmax in fasted human at 300 mg, po administered as single dose; type: ADME, organism-based; design: dose 300 mg, route oral; settings: in vivo; how it was run: as §2
[16] = tested on: Staphylococcus aureus; assay: Antibacterial activity against methicillin-sensitive Staphylococcus aureus isolate 15; type: functional
[17] = species on record: Canis familiaris; assay: Drug uptake in dog measured over 7 days; type: ADME, organism-based, Canis lupus familiaris; settings: in vivo, 168 h
[18] = Half life in female rat at 15 mg/kg, po; type: ADME, organism-based; design: dose 15 mg/kg, route oral; settings: in vivo
[19] = tested on: Enterococcus faecalis; assay: Antibacterial activity against vancomycin-sensitive/high-level gentamycin-resistant Enterococcus faecalis isolate HH22; type: functional; settings: EnGen0297
[20] = Tmax in fasted human at 900 mg, po administered as single dose; type: ADME, organism-based; settings: in vivo
How it was run: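 Randomized single-dose, three-period Latin-square crossover in 12 healthy volunteers (six per gender), fasting. Single oral doses of 300, 600 and 900 mg were separated by a 1-week washout. PK parameters were derived by noncompartmental analysis.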

[21] = molecular target: T1, Amine oxidase [flavin-containing] A (Homo sapiens, UniProt P21397); assay: Inhibition of MAO-A (unknown origin) using tyramine as substrate after 30 to 60 mins by fluorescence plate reader analysis
T1 sequence (P21397 whole entry): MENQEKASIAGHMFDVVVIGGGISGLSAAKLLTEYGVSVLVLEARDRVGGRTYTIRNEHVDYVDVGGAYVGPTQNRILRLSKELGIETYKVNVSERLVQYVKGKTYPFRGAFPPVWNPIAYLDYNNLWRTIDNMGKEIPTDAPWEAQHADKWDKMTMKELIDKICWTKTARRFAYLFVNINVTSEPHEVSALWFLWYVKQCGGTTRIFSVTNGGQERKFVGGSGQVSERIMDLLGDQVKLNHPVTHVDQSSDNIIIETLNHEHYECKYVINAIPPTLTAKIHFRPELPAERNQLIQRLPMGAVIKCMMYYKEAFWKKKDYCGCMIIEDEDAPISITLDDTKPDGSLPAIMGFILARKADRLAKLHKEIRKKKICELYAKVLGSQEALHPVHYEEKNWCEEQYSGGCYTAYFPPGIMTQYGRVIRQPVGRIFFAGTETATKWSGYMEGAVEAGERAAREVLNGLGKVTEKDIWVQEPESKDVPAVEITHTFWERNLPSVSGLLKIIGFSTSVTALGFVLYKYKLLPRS

[22] = tested on: Staphylococcus aureus; assay: Antibacterial activity against methicillin-sensitive Staphylococcus aureus ATCC 29213 in mouse thigh infection model assessed as reduction of log10 CFU per thigh at 40 mg/kg, po; type: functional; how it was run: as §1
[23] = tested on: Staphylococcus aureus; assay: Antibacterial activity against Staphylococcus aureus in po dosed mouse septicemia model; type: functional
[24] = Cmax in female rat at 5 mg/kg, po; type: ADME, organism-based; design: dose 5 mg/kg, route oral; settings: in vivo
[25] = tested on: Streptococcus pneumoniae; assay: Bactericidal activity against penicillin-sensitive Streptococcus pneumoniae; type: functional
[26] = tested on: Streptococcus pneumoniae; assay: Antibacterial activity against penicillin-sensitive Streptococcus pneumoniae isolate 0806; type: functional
[27] = tested on: Rattus norvegicus; assay: Toxicity in female rat assessed as effect on platelet count at 100 mg/kg/day, po bid administered for 4 weeks (reference value: 654.6 x 10^9/L); type: organism-based; design: route oral; settings: in vivo, 672 h
[28] = tested on: Rattus norvegicus; assay: Toxicity in rat assessed as rate of body weight gain at 100 mg/kg, po bid measured over 4 weeks of test period; type: organism-based; design: dose 100 mg/kg, route oral; settings: in vivo, 672 h
[29] = tested on: Streptococcus pneumoniae; assay: Antibacterial activity against penicillin-sensitive Streptococcus pneumoniae isolate 0806 in po dosed mouse systemic infection model; type: functional; settings: isolate 0806, po
[30] = tested on: Staphylococcus aureus; assay: Antibacterial activity against methicillin-resistant Staphylococcus aureus isolate 0605 in mouse thigh infection model assessed as reduction of log10 CFU per thigh at 5 mg/kg, po; type: functional
[31] = tested on: Staphylococcus aureus; assay: Antibacterial activity against methicillin-resistant Staphylococcus aureus isolate 0612; type: functional
[32] = Tmax in human at 800 mg, po administered as single dose with meal measured on day 1; type: ADME, organism-based; settings: in vivo; how it was run: as §3

O=C1C=CN(c2c(F)cc(N3C[C@H](CNc4ccon4)OC3=O)c(F)c2F)CC1 [CONTEZOLID]
Activity [1]: 3.14 ×10⁹ /L | Activity [2]: 137.8 g/L | Activity [3]: Dose-dependent effect | Cmax [4]: 12200 ng/mL | half-life [5]: 1.18 h | Tmax [6]: 0.6 h | MIC50 [7]: 1 µg/mL (≈ 2.45 µM) | MIC90 [7]: 1 µg/mL (≈ 2.45 µM) | Activity [8]: Non-toxic | Tmax [9]: 1.63 h | Activity [10]: 53.02 fL | Activity [11]: 36.48% | selectivity ratio [12]: 3 | Activity [13]: 78.8% | Activity [14]: Toxic | Cmax [15]: 8070 ng/mL | MIC [16]: 2 µg/mL (≈ 4.9 µM) | Drug uptake [17]: Not Active | half-life [18]: 1.47 h | MIC [19]: 2 µg/mL (≈ 4.9 µM) | Tmax [20]: 1.4 h | IC50 [21]: 103 µM | deltalog10CFU [22]: 3.42 | ED50 [23]: 7.9 mg/kg | Cmax [24]: 9390 ng/mL | MIC50 [25]: 0.5 µg/mL (≈ 1.22 µM) | MIC90 [25]: 0.5 µg/mL (≈ 1.22 µM) | MIC [26]: 2 µg/mL (≈ 4.9 µM) | Activity [27]: 636.2 ×10⁹ /L | Activity [28]: Non-toxic | ED50 [29]: 22 mg/kg | deltalog10CFU [30]: 2.45 | MIC [31]: 2 µg/mL (≈ 4.9 µM) | Tmax [32]: 0.85 h
